Rows were chosen to be rich in hits. Some 1.9% of all compounds tested hit in one or more screens of this group.
M5 ag – CHRM5 agonism in calcium assay; AID 624037; CHO-K1 hM5 cells, Fluo-8 calcium fluorescence; 0% DMSO wells, 100% maximal acetylcholine response; P08912; actives 0.19% (n = 360,000); activation, % at 3 µM;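 active = activation above the run's mean over test compounds plus 3 SD, cut at about 23% in these data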;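 also: signal is peak over basal fluorescence ratio across the kinetic read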
CHRM5 PAM – positive allosteric modulators of human muscarinic M5 receptor | CHO-K1 hM5, Fluo-8 calcium, ACh EC20 PAM; 0% = ACh EC20, 100% = ACh EC100 | activation, % at 3 µM | actives 0.3% (n = 360,000);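 active = activation above the run cutoff, the mean activation of all test compounds plus 3 SD, cut at about 18% in these data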
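Probe or stimulus: acetylcholine, EC20 level; Assay system: human M5 receptor in CHO-K1 cells; Schedule: compound preincubation 140 s before EC20 acetylcholine addition; Technique: intracellular calcium via Fluo-8 fluorescence; Dosing: single-point, 3 µM nominal; Read-out basis: percent activation from peak-over-basal fluorescence ratio, scaled EC20-to-EC100 acetylcholine; Repeats: one well per compound, no replicates.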
M4 antag – blocks acetylcholine activation of human M4 receptor; P08173; CHO-hM4 cells, ACh EC80, Fluo-8 calcium fluorescence; inhibition, % at 3 µM; actives 0.73% (n = 360,000);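 active = inhibition above its plate's cutoff, the mean inhibition of sample wells plus 3 SD, cut at about 27% in these data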;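 also: 0% = acetylcholine EC80 with DMSO and 100% = DMSO without agonist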
Target sequence (P08173 whole entry, looked up): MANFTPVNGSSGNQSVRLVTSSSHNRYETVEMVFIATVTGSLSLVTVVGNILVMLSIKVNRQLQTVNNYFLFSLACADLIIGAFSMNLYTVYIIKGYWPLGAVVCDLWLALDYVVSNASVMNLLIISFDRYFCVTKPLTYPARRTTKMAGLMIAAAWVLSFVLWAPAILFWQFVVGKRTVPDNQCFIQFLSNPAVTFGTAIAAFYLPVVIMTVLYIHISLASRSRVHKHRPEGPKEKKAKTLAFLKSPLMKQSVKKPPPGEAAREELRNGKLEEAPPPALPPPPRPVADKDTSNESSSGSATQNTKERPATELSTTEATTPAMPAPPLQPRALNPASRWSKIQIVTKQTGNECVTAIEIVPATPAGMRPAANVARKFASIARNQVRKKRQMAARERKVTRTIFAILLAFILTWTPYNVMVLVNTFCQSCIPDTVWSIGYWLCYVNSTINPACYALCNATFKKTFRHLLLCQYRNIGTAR
CHRM4 PAM – positive allosteric modulators of human muscarinic M4 receptor | CHO-K1 hM4/Gqi5, Fluo-8 calcium fluorescence, ACh EC20; 0% = ACh EC20, 100% = maximal ACh | activation, % at 3 µM | actives 0.4% (n = 360,000) | P08173 | AID 624126;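 active = activation above its plate's cutoff, the mean activation of sample wells plus 3 SD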
CHRM5 antagonist – blocks acetylcholine activation of human M5 receptor; actives 0.59% (n = 360,000); inhibition, % at 3 µM; AID 624040; CHO-hM5 cells, Fluo-8 calcium fluorescence, ACh EC80;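 active = inhibition above a per-plate cutoff, the mean of that plate's test compounds plus 3 SD, cut at about 27% in these data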;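 also: 0% = acetylcholine EC80 with DMSO and 100% = DMSO without agonist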
M4 ag – agonists of human muscarinic M4 receptor (CHRM4). CHO-K1 hM4/Gqi5, Fluo-8 calcium fluorescence; vehicle 0%, full acetylcholine response 100%. P08173. actives 0.14% (n = 360,000). AID 624127. activation, % at 3 µM;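 active = activation above the run mean over all test wells plus 3 SD, cut at about 32% in these data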;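 also: peak over basal fluorescence ratio per well then scaled between controls; 0% = DMSO wells and 100% = acetylcholine at EC100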
* hit, by the source's call.

SMILES	M5 ag	CHRM5 PAM	M4 antag	CHRM4 PAM	CHRM5 antagonist	M4 ag
CCCOc1ccc(C(=O)NC(=S)NNC(=O)c2c(-c3ccccc3)noc2C)cc1	19	-16	10	-9	16	32*
CCNC(=O)CC1C(=O)N(CC)C(=S)N1NC(=O)c1ccccc1 (stereo unspecified)	1	28*	21	17*	29*	5
CCCN1C(=O)/C(=C/c2ccc(N3CCOCC3)cc2)NC1=S	15	-14	11	-9	19	23
COC1=CCC2([N+](=O)[O-])CN(CCO)CC1([N+](=O)[O-])C2 (stereo unspecified)	10	19*	-2	17	9	3
COC(=O)[C@@]12C[C@@H](CC(=O)NCc3cccc(C(F)(F)F)c3)C(=O)N(CCc3ccc(OC)c(OC)c3)C1=CCC(C)(C)C2	4	-13	27*	-15	19	33*
COc1ccc(C(=O)NC(=S)Nc2ccc(N3CCOCC3)cc2)cc1Cl	-1	1	-10	-3	-1	6
Cc1cccc(C(=O)OCC(=O)N(CC(C)C)c2c(N)n(Cc3ccccc3)c(=O)[nH]c2=O)c1C	3	3	-4	8	-3	0
CC1=CC2=NC(=O)/C(=C/c3coc4ccc(Cl)cc4c3=O)C(=N)N2O1	83*	-29	23	-14	41*	45*
Cc1cccc(C)c1-n1nnnc1C(c1ccccc1)N1CCN(C/C=C/c2ccccc2)CC1 (stereo unspecified)	-8	-22	12	-16	31*	0
CC(Sc1ccccc1)C(=O)N/N=C/c1cccnc1 (stereo unspecified)	-1	4	-10	4	1	4
COC(=O)[C@@]1(Cc2ccccc2)[C@H]2C(=O)N(C)C(=O)[C@H]2[C@H]2CN=C(SCc3ccccc3)N21	0	2	-5	5	-1	1
CC[C@H](C)[C@H]1CNC(=S)N1CC1CCN(CCC23CC4CC(CC(C4)C2)C3)CC1	-3	-19	67*	-15	18	2
COc1ccc(CN(C)c2ccc(S(=O)(=O)N3CCN(C)CC3)cc2[N+](=O)[O-])cc1OC	8	-20	14	-8	23	16
S=C1Cc2ccccc2N1	0	4	23	39*	11	0
CC(C)c1ccc(CN2CCSCC2)cc1	0	3	0	-1	4	0
CCOC(=O)CP(=O)(c1ccccc1)c1ccccc1	3	-3	4	4	0	0
O=C(CN1CCC(NC(=O)c2cccc(F)c2)CC1)NCc1cccs1	-1	-1	-3	24*	17	3
COc1ccc(S(=O)(=O)N2CCC(C(=O)NCCc3ccccc3)CC2)cc1OC	1	4	-7	2	-1	3
COc1cc(CN2C(=O)C(CCc3ccccc3)ON=C2c2cnccn2)cc(OC)c1 (stereo unspecified)	1	-11	7	-6	10	8
CCC(C)NC(=O)c1cnn2c(C)c3c(nc12)CCCC3 (stereo unspecified)	-5	-3	18	39*	-1	-2
N#CCC(=O)Nc1ccc(C(=O)NNC(=S)NC2CC2)cc1	-3	10	-8	25*	-18	2
C#CCOCCOCCOCCNc1nc(N2CCN(C(=O)CCCCCCCCCCNC(=O)Cn3cc(CCCCCN)nn3)CC2)nc(N2CCN(C(=O)CCCCCCCCCCNC(=O)[C@H]([C@@H](C)CC)n3cc(CCCCN=C(N)N)nn3)CC2)n1	-9	-16	41*	-15	14	-1
Cc1ccc(-n2c(SCC(=O)NC3CCS(=O)(=O)C3)nc3ccccc3c2=O)c(C)c1 (stereo unspecified)	2	-1	-13	1	-1	7
O=C(NCc1ccccc1C(F)(F)F)c1cccc2c1C(=O)c1ccc(N3CCC(N4CCCCC4)CC3)cc1S2(=O)=O	5	-13	20	-14	19	22
CCOc1cc(CNCc2ccccc2)ccc1OCc1ccc(Cl)cc1	12	-13	28*	-15	26	34*
SMILES	M5 ag	CHRM5 PAM	M4 antag	CHRM4 PAM	CHRM5 antagonist	M4 ag
O=C1C(=O)N(CCN2CCOCC2)C(c2ccc([N+](=O)[O-])cc2)/C1=C(/O)c1ccc2c(c1)OCO2 (stereo unspecified)	-3	4	-2	22*	1	3
O=C(Nc1ccc(F)c(Cl)c1)c1ccc2sc([C@@H]3O[C@H](CO)[C@H](O)[C@H](O)[C@H]3O)nc2c1	0	-2	-8	5	12	0
O=C(NCC1CCCO1)c1ccc(NC(=O)c2ccc([N+](=O)[O-])cc2)cc1 (stereo unspecified)	14	13	-9	13*	-29	6
CCO[C@@H]1OC(C(=O)NCc2ccccc2)=C[C@H](c2csc3ccccc23)[C@H]1CCCO	-4	-32	27*	-14	12	42*
CCN(CC)c1ccc(C2C(C(=O)OC)=C(C)NC(C)=C2C(=O)OC)cc1	-8	-17	14	-18	8	0
CCOC(=O)CC1(C)Oc2cc(Cl)ccc2N1S(=O)(=O)c1ccc(C)cc1 (stereo unspecified)	-5	-19	24	-16	31*	-1
COc1ccc2nc(C)cc(Nc3ccc(C)cc3)c2c1	-3	-4	-1	-5	5	1
O=[N+]([O-])c1cc2oc3c(c2c(C=NCc2ccccc2)c1O)CCCC3	-1	7	35*	14	3	1
CCCCN(CCCNC(=S)NCCCc1cnc[nH]1)c1ccc(Br)cn1	-3	1	-4	-1	-3	5
OC[C@@H]1CN(Cc2ccc(-c3ccccc3)cc2)C[C@H](n2cnc3c(NCc4ccco4)ncnc32)O1	5	-14	29*	-7	25	24
O=C(Nc1cccnc1)Nc1ccccc1Cl	1	-3	-5	9	0	0
O=C(c1ccc(Cl)cc1)C1CCCN(Cc2ccc(Oc3ncccn3)cc2)C1 (stereo unspecified)	-18	-31	44*	-45	26	7
O=C(Nc1ccc(F)cc1F)Nc1csc2ccccc12	-2	-31	6	-13	33*	12

Screens from PubChem BioAssay.
